pIC50: −log10 of the molar value. Values after ≈ are worked out from the molar mass of the structure shown. Active and inactive are the calls of the source. The rule behind the calls is not given here.
What was measured:
Escherichia coli [1] = conditions: DSM 498
Staphylococcus aureus [2] = assay: Antimicrobial activity against Staphylococcus aureus DSM 346 by serial dilution method; assay type: functional
How it was run: (§1)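 MIC by serial dilution in microtiter plates, in triplicate. YMG medium for yeasts and filamentous fungi, EBS for bacteria. Starting concentration 300 μg/mL.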

Wickerhamomyces anomalus = assay: Antimicrobial activity against Pichia anomala DSM 6766 by serial dilution method; assay type: functional
How it was run: as §1

KB 3-1 [3] = assay: Cytotoxicity against human KB 3.1 cells assessed as inhibition of cell growth at 37 ug/ml after 5 days by MTT assay; assay type: cell-based; conditions: kb 3-1, 120 h
Mucor plumbeus = assay: Antimicrobial activity against Mucor plumbeus MUCL 49355 by serial dilution method; assay type: functional
How it was run: as §1

L929 [4] = assay: Cytotoxicity against mouse L929 cells assessed as inhibition of cell growth at 37 ug/ml after 5 days by MTT assay; assay type: cell-based; conditions: l929, 120 h
Micrococcus luteus = assay: Antimicrobial activity against Micrococcus luteus DSM 1790 by serial dilution method; assay type: functional
How it was run: as §1

Bacillus subtilis = assay: Antimicrobial activity against Bacillus subtilis DSM 10 by serial dilution method; assay type: functional
How it was run: as §1

Yamadazyma tenuis = assay: Antimicrobial activity against Candida tenuis MUCL 29982 by serial dilution method; assay type: functional
How it was run: as §1

Escherichia coli [5] = assay: microbe, parasite or virus in culture; conditions: DSM 498
Staphylococcus aureus [6] = assay: Antibiofilm activity against Staphylococcus aureus DSM 1104 preformed biofilm at 128 ug/ml after 24 hrs by crystal violet staining based assay relative to control; assay type: functional; conditions: DSM 1104, 24 h
How it was run: (§2)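 S. aureus set to 0.5 McFarland turbidity; biofilm preformed 24 h in CASO broth with 4% glucose, then exposed to compounds a further 24 h at 37 °C. Remaining biofilm quantified by crystal violet staining. Triplicate, two repetitions.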

Staphylococcus aureus [7] = assay: Antibiofilm activity against Staphylococcus aureus DSM 1104 preformed biofilm at 64 ug/ml after 24 hrs by crystal violet staining based assay relative to control; assay type: functional; conditions: DSM 1104, 24 h
How it was run: as §2

Candida albicans [8] = assay: Antimicrobial activity against Candida albicans DSM 11225 by serial dilution method; assay type: functional
Staphylococcus aureus [9] = assay: Antibiofilm activity against Staphylococcus aureus DSM 1104 at 256 ug/ml after 24 hrs by crystal violet staining based assay relative to control; assay type: functional; conditions: DSM 1104, 24 h
How it was run: (§3)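 S. aureus set to 0.5 McFarland turbidity and grown with serially diluted compounds in CASO broth with 4% glucose, 24 h, 37 °C. Biofilm stained with crystal violet 15 min, washed three times, dye extracted with dilute acetic acid, absorbance read at 550 nm. Two repeats of three parallel experiments; methanol as negative control.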

Staphylococcus aureus [10] = assay: Antibiofilm activity against Staphylococcus aureus DSM 1104 at 64 ug/ml after 24 hrs by crystal violet staining based assay relative to control; assay type: functional; conditions: DSM 1104, 24 h
How it was run: as §3

Candida albicans [11] = assay: Antibiofilm activity against Candida albicans DSM 11225 preformed biofilm at 8 ug/ml after 24 hrs by MTT assay relative to control; assay type: functional; conditions: DSM 11225, 24 h
Staphylococcus aureus [12] = assay: Antibiofilm activity against Staphylococcus aureus DSM 1104 preformed biofilm at 256 ug/ml after 24 hrs by crystal violet staining based assay relative to control; assay type: functional; conditions: DSM 1104, 24 h
How it was run: as §2

Staphylococcus aureus [13] = assay: Antimicrobial activity against Staphylococcus aureus DSM 1104 by serial dilution method; assay type: functional
KB 3-1 [14] = assay: Cytotoxicity against human KB 3.1 cells assessed as inhibition of cell growth after 5 days by MTT assay; assay type: cell-based; conditions: KB 3-1, 120 h
How it was run: (§4)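 IC50 determined by the previously described in vitro cytotoxicity method against mouse fibroblast L929 and HeLa-derived KB-3.1 cells. Compounds were tested from a starting concentration of 37 μg/mL.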

Staphylococcus aureus [15] = assay: Antibiofilm activity against Staphylococcus aureus DSM 1104 after 24 hrs by crystal violet staining based assay; assay type: functional, organism-based
How it was run: as §3

Staphylococcus aureus [16] = assay: Antibiofilm activity against Staphylococcus aureus DSM 1104 at 16 ug/ml after 24 hrs by crystal violet staining based assay relative to control; assay type: functional; conditions: DSM 1104, 24 h
How it was run: as §3

Candida albicans [17] = assay: Antibiofilm activity against Candida albicans DSM 11225 preformed biofilm at 16 ug/ml after 24 hrs by MTT assay relative to control; assay type: functional; conditions: DSM 11225, 24 h
Staphylococcus aureus [18] = assay: Antibiofilm activity against Staphylococcus aureus DSM 1104 at 128 ug/ml after 24 hrs by crystal violet staining based assay relative to control; assay type: functional; conditions: DSM 1104, 24 h
How it was run: as §3

L929 [19] = assay: Cytotoxicity against mouse L929 cells assessed as inhibition of cell growth after 5 days by MTT assay; assay type: cell-based; conditions: L929, 120 h
How it was run: as §4

Staphylococcus aureus [20] = assay: Antibiofilm activity against Staphylococcus aureus DSM 1104 preformed biofilm after 24 hrs by crystal violet staining based assay; assay type: functional, organism-based
How it was run: as §2

Staphylococcus aureus [21] = assay: Antibiofilm activity against Staphylococcus aureus DSM 1104 at 150 ug/ml after 24 hrs by crystal violet staining based assay relative to control; assay type: functional; conditions: DSM 1104, 24 h
How it was run: as §3

Staphylococcus aureus [22] = assay: Antibiofilm activity against Staphylococcus aureus DSM 1104 at 37 ug/ml after 24 hrs by crystal violet staining based assay relative to control; assay type: functional; conditions: DSM 1104, 24 h
How it was run: as §3

Staphylococcus aureus [23] = assay: Antibiofilm activity against Staphylococcus aureus DSM 1104 at 75 ug/ml after 24 hrs by crystal violet staining based assay relative to control; assay type: functional; conditions: DSM 1104, 24 h
How it was run: as §3

Candida albicans [24] = assay: Antibiofilm activity against Candida albicans DSM 11225 preformed biofilm after 24 hrs by MTT assay; assay type: functional, organism-based
How it was run: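 C. albicans set to 0.5 McFarland turbidity; biofilm preformed 4 h at 37 °C in SB broth, then treated with serially diluted compounds for a further 24 h at 37 °C. Dispersal read by MTT reduction. Triplicate, two repetitions; methanol as negative control.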

C/C(=C\CC/C(C)=C/CO[C@@H](C(=O)O)[C@H](CC(=O)O)C(=O)O)CC/C=C(\C)CC/C=C(\C)C(=O)O
MIC (Escherichia coli [1]): inactive
MIC (Staphylococcus aureus [2]): inactive
MIC (Wickerhamomyces anomalus): inactive
Activity (KB 3-1 [3]): Non-Toxic
MIC (Mucor plumbeus): inactive
Activity (L929 [4]): Non-Toxic
MIC (Micrococcus luteus): 75 µg/mL (≈ 152 µM)
MIC (Bacillus subtilis): inactive
MIC (Yamadazyma tenuis): inactive

CC(C)=CCC/C(C)=C/CC/C(C)=C/CO[C@@H](C(=O)O)[C@H](CC(=O)O)C(=O)O
MIC (Escherichia coli [1]): inactive
MIC (Staphylococcus aureus [2]): 150 µg/mL (≈ 378 µM)
MIC (Wickerhamomyces anomalus): inactive
Activity (KB 3-1 [3]): Non-Toxic
MIC (Mucor plumbeus): 75 µg/mL (≈ 189 µM)
Activity (L929 [4]): Non-Toxic
MIC (Micrococcus luteus): 9.4 µg/mL (≈ 23.7 µM)
MIC (Bacillus subtilis): 18.8 µg/mL (≈ 47.4 µM)
MIC (Yamadazyma tenuis): 37.5 µg/mL (≈ 94.6 µM)

O=C(O)c1cn(C2CC2)c2cc(N3CCNCC3)c(F)cc2c1=O [CIPROFLOXACIN]
MIC (Escherichia coli [5]): 2.3 µg/mL (≈ 6.94 µM)
MIC (Bacillus subtilis): 2.3 µg/mL (≈ 6.94 µM)

C/C(=C\CC/C(C)=C/CO[C@@H](C(=O)O)[C@H](CC(=O)O)C(=O)O)CC/C=C(\C)CC[C@H](O)C(C)(C)O
MIC (Escherichia coli [1]): inactive
MIC (Staphylococcus aureus [2]): inactive
MIC (Wickerhamomyces anomalus): inactive
Activity (KB 3-1 [3]): Non-Toxic
MIC (Mucor plumbeus): 300 µg/mL (≈ 602 µM)
Activity (L929 [4]): Non-Toxic
MIC (Micrococcus luteus): 300 µg/mL (≈ 602 µM)
MIC (Bacillus subtilis): inactive
MIC (Yamadazyma tenuis): inactive

CC(C)=CCC/C(C)=C/CC/C(C)=C/CC/C(C)=C/CO[C@@H](C(=O)O)[C@H](CC(=O)O)C(=O)O
inhibition at 128 µg/mL (Staphylococcus aureus [6]): 37%
MIC (Escherichia coli [1]): inactive
inhibition at 64 µg/mL (Staphylococcus aureus [7]): 1.5%
MIC (Candida albicans [8]): 64 µg/mL (≈ 138 µM)
MIC (Staphylococcus aureus [2]): 300 µg/mL (≈ 646 µM)
MIC (Wickerhamomyces anomalus; Hansenula anomala): 150 µg/mL (≈ 323 µM)
inhibition at 256 µg/mL (Staphylococcus aureus [9]): 86%
inhibition at 64 µg/mL (Staphylococcus aureus [10]): 54%
MIC (Mucor plumbeus): 75 µg/mL (≈ 161 µM)
Activity (L929 [4]): Non-Toxic
inhibition at 8 µg/mL (Candida albicans [11]): 52%
inhibition at 256 µg/mL (Staphylococcus aureus [12]): 49%
MIC (Staphylococcus aureus [13]): > 256 µg/mL
MIC (Micrococcus luteus): 37.5 µg/mL (≈ 80.7 µM)
pIC50 (KB 3-1 [14]): 5.22
MIC (Bacillus subtilis): 300 µg/mL (≈ 646 µM)
Activity (Staphylococcus aureus [15]): Dose-dependent effect
inhibition at 16 µg/mL (Staphylococcus aureus [16]): 28%
MIC (Yamadazyma tenuis): 300 µg/mL (≈ 646 µM)
inhibition at 16 µg/mL (Candida albicans [17]): 72%

CC(C)=CCC[C@@](C)(O)[C@@H](O)CC/C(C)=C/CC/C(C)=C/CO[C@@H](C(=O)O)[C@H](CC(=O)O)C(=O)O
MIC (Escherichia coli [1]): inactive
MIC (Staphylococcus aureus [2]): inactive
MIC (Wickerhamomyces anomalus): inactive
Activity (KB 3-1 [3]): Non-Toxic
MIC (Mucor plumbeus): inactive
Activity (L929 [4]): Non-Toxic
MIC (Bacillus subtilis): inactive
MIC (Yamadazyma tenuis): inactive

COC(=O)C[C@H](C(=O)O)[C@@H](OC/C=C(\C)CC/C=C(\C)CC/C=C(\C)CCC=C(C)C)C(=O)O
MIC (Escherichia coli [1]): inactive
inhibition at 128 µg/mL (Staphylococcus aureus [18]): 38%
MIC (Staphylococcus aureus [2]): 300 µg/mL (≈ 627 µM)
MIC (Wickerhamomyces anomalus): inactive
Activity (KB 3-1 [3]): Non-Toxic
inhibition at 256 µg/mL (Staphylococcus aureus [9]): 86%
inhibition at 64 µg/mL (Staphylococcus aureus [10]): 11%
MIC (Mucor plumbeus): 150 µg/mL (≈ 313 µM)
Activity (L929 [4]): Non-Toxic
MIC (Staphylococcus aureus [13]): > 256 µg/mL
MIC (Micrococcus luteus): 37.5 µg/mL (≈ 78.3 µM)
MIC (Bacillus subtilis): 300 µg/mL (≈ 627 µM)
Activity (Staphylococcus aureus [15]): Dose-dependent effect
MIC (Yamadazyma tenuis): inactive

NYSTATIN
MIC (Candida albicans [8]): 16.7 µg/mL
MIC (Wickerhamomyces anomalus): 16.7 µg/mL
MIC (Mucor plumbeus): 9.4 µg/mL
MIC (Yamadazyma tenuis): 16.7 µg/mL

C/C(=C\CC/C(C)=C/CC/C(C)=C/CC/C(C)=C/CO[C@@H](C(=O)O)[C@H](CC(=O)O)C(=O)O)CO
MIC (Escherichia coli [1]): inactive
MIC (Staphylococcus aureus [2]): 75 µg/mL (≈ 156 µM)
MIC (Wickerhamomyces anomalus): inactive
Activity (KB 3-1 [3]): Non-Toxic
MIC (Mucor plumbeus): 75 µg/mL (≈ 156 µM)
Activity (L929 [4]): Non-Toxic
MIC (Micrococcus luteus): 18.8 µg/mL (≈ 39 µM)
MIC (Bacillus subtilis): 37.5 µg/mL (≈ 78 µM)
MIC (Yamadazyma tenuis): 37.5 µg/mL (≈ 78 µM)

CN(C)[C@@H]1C(=O)C(C(N)=O)=C(O)[C@@]2(O)C(=O)C3=C(O)c4c(O)cccc4[C@@](C)(O)[C@H]3[C@H](O)[C@@H]12
MIC (Staphylococcus aureus [2]): 1 µg/mL (≈ 2.17 µM)
MIC (Staphylococcus aureus [13]): 1 µg/mL (≈ 2.17 µM)
MIC (Micrococcus luteus): 8.3 µg/mL (≈ 18 µM)

C/C(=C\c1csc(C)n1)[C@@H]1C[C@@H]2O[C@]2(C)CCC[C@H](C)[C@H](O)[C@@H](C)C(=O)C(C)(C)[C@@H](O)CC(=O)O1 [PATUPILONE]
pIC50 (L929 [19]): 8.85

C[C@@H]1CO[C@H]2[C@@H]1CC[C@H](C)[C@]21C=C(CO)CC1
MIC (Escherichia coli [1]): inactive
MIC (Staphylococcus aureus [2]): inactive
MIC (Wickerhamomyces anomalus): inactive
Activity (KB 3-1 [3]): Non-Toxic
MIC (Mucor plumbeus): 75 µg/mL (≈ 317 µM)
Activity (L929 [4]): Non-Toxic
MIC (Micrococcus luteus): 75 µg/mL (≈ 317 µM)
MIC (Bacillus subtilis): 300 µg/mL (≈ 1270 µM)
MIC (Yamadazyma tenuis): inactive

C=C1C(=O)O[C@@H](C)[C@@H]1O
Activity (Staphylococcus aureus [20]): inactive
inhibition at 150 µg/mL (Staphylococcus aureus [21]): 99%
inhibition at 37 µg/mL (Staphylococcus aureus [22]): 85%
inhibition at 75 µg/mL (Staphylococcus aureus [23]): 92%
Activity (Candida albicans [24]): inactive
MIC (Staphylococcus aureus [13]): 150 µg/mL (≈ 1170 µM)

From ChEMBL document CHEMBL4251671, “Microporenic Acids A-G, Biofilm Inhibitors, and Antimicrobial Agents from the Basidiomycete Microporus Species” (J Nat Prod, 2018)
